Source: ChEMBL document CHEMBL1921779, “Pharmacological validation of Trypanosoma brucei phosphodiesterases B1 and B2 as druggable targets for African sleeping sickness” (J Med Chem, 2011)

What was measured:
[1] = Inhibition of His-tagged catalytic domain Trypanosoma brucei brucei PDEB1 expressed in baculovirus infected insect Sf21 cells at 100 uM
In short: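 Inhibitor preincubated 10 min before substrate, final DMSO 2%, 5% or 10%. BioMol green phosphate read at 620nm. Initial-velocity change versus vehicle; mean of ≥3 independent experiments.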

[2] = Inhibition of His-tagged catalytic domain Trypanosoma brucei brucei PDEB1 expressed in baculovirus infected insect Sf21 cells
[3] = Inhibition of His-tagged catalytic domain Trypanosoma brucei brucei PDEB2 expressed in baculovirus infected insect Sf21 cells
[4] = test system: Trypanosoma brucei brucei; experiment: Cytotoxicity against Trypanosoma brucei brucei at 100 uM
[5] = test system: Trypanosoma brucei brucei; experiment: Antitrypanosomal activity against blood stream Trypanosoma brucei brucei 427 after 48 hrs by Alamar blue assay; format: functional, organism-based; conditions: Trypanosoma brucei, 427, 48 h
[6] = Inhibition of His-tagged catalytic domain Trypanosoma brucei brucei PDEB1 expressed in baculovirus infected insect Sf21 cells at 10 uM
In short: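 Single-concentration screen of purified His-tagged TbrPDEB1 catalytic domain (0.25 µg) at 37°C in 10 mM Tris pH 7.4, 0.2 mg/ml BSA, 10 mM MgCl2, 25 µM cAMP and excess 5'-nucleotidase. Inhibitor in DMSO (2%, 5% or 10% final) preincubated 10 min before substrate. BioMol green phosphate read-out at 620 nm; percent inhibition of initial velocity versus vehicle control.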

Compound COc1cc2ncnc(N3CC[C@@H](Oc4cnc5ccccc5n4)C3)c2cc1OC has an inhibition [1] greater than 55%.

Work on COc1cc(Cl)c(C(=O)Nc2c(Cl)cncc2Cl)cc1OC yielded an IC50 [2] greater than 100 µM.

In the case of CCOc1cc(C(=O)Nc2c(Cl)cncc2Cl)ccc1OC, the IC50 [2] is reported as 16.5 µM and the IC50 [3] is reported as 34 µM.

COc1cc(C(=O)Nc2c(Cl)cncc2Cl)cc(OC)c1OC gave an IC50 [2] greater than 100 µM, an Activity [4] of 10% and an EC50 [5] greater than 100 µM.

CS(=O)(=O)Oc1ccc2c(NC(N)=O)c(C(=O)c3ccc(Cl)cc3Cl)oc2c1 showed an IC50 [2] greater than 10 µM and an IC50 [3] greater than 10 µM.

In the case of OCCN(CCO)c1nc(N2CCCCC2)c2nc(N(CCO)CCO)nc(N3CCCCC3)c2n1 [DIPYRIDAMOLE], the IC50 [2] is reported as 72 µM and the inhibition [1] is reported as greater than 50%.

With CCCCOc1cc(C(=O)Nc2c(Cl)cncc2Cl)ccc1OC the IC50 [2] was 7.7 µM, the IC50 [3] was 14.3 µM and the EC50 [5] was 17.7 µM.

In the case of COc1ccc(C(=O)Nc2c(Cl)cncc2Cl)cc1OC1CCCC1, the IC50 [2] is reported as 4.7 µM, the IC50 [3] is reported as 11.4 µM and the inhibition [1] is reported as greater than 50%. For the same compound, the EC50 [5] was 9.57 µM.

For COc1ccc(C(=O)Nc2c(Cl)cncc2Cl)cc1OC(C)C, the IC50 [2] was greater than 30 µM, the IC50 [3] was greater than 30 µM and the EC50 [5] was 27.6 µM.

COc1cccc(Nc2c(C(N)=O)cnc3c(C)cc(S(=O)(=O)c4cccc(C(=O)N(C)C)c4)cc23)c1 gave an inhibition [6] greater than 50%.

For O=C(Nc1c(Cl)cncc1Cl)c1ccc(OC(F)F)c(OCC2CC2)c1 [ROFLUMILAST], the IC50 [2] was greater than 100 µM.

Work on CCCOc1cc(C(=O)Nc2c(Cl)cncc2Cl)ccc1OC yielded an IC50 [2] of 13.6 µM, an IC50 [3] of 9.4 µM and an EC50 [5] of 13 µM.

CCCCOc1cc(CC2CNC(=O)N2)ccc1OC (stereo unspecified) [RO-201724] gave an IC50 [2] greater than 100 µM.

In the case of CCOc1ccc(C(=O)Nc2c(Cl)cncc2Cl)cc1OCC, the IC50 [2] is reported as greater than 100 µM.

COc1cc2c(cc1OC)-c1c/c(=N\c3c(C)cc(C)cc3C)n(C)c(=O)n1CC2 [TREQUINSIN] showed an IC50 [2] of 12 µM, an IC50 [3] of 25.4 µM and an inhibition [1] greater than 50%. The EC50 [5] was 5.8 µM.

Compound COc1cc(C(=O)Nc2c(Cl)cncc2Cl)ccc1OC(C)=O has an IC50 [2] greater than 100 µM.

COc1ccc(C(=O)Nc2c(Cl)cncc2Cl)c(Cl)c1OC gave an IC50 [2] greater than 100 µM.

COc1ccc(C2CNC(=O)C2)cc1OC1CCCC1 (stereo unspecified) [ROLIPRAM] showed an IC50 [2] greater than 100 µM.

Cc1noc(/C(=C/c2cccc(-c3cc(C(C)(C)S(C)(=O)=O)cc4cccnc34)c2)c2ccc(S(C)(=O)=O)cc2)n1 gave an inhibition [6] greater than 50%.

Work on COc1ccc(C(=O)Nc2c(Cl)cncc2Cl)cc1OCc1ccccc1 yielded an IC50 [2] of 12.5 µM, an IC50 [3] of 11.2 µM and an EC50 [5] of 10.1 µM.

For COc1ccc(C(=O)Nc2c(Cl)cncc2Cl)cc1OC, the IC50 [2] was greater than 100 µM and the IC50 [3] was greater than 100 µM.
